# Hits are enriched below; roughly 3.6% of the tested compounds scored in any of these assays.
# RAM network inh – inhibitors of the yeast RAM network. S. cerevisiae dse1pr::URA3 reporter, 5-FOA growth OD615, 2 d; analog-sensitive cbk1-as2 kinase mutant strain. inhibition, % at 50 µM. hit rate 1.8% among 190,000;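 active means inhibition above a set limit, 3 SD over mean compound inhibition, cut at about 8.4% in these data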;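 further: 0% = DMSO-only wells with no growth and 100% = 10 µM 1-NA-PP1 full growth; inhibition rescues growth on 5-FOA so higher OD means more RAM inhibition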
# Measles CPE – protection of cells from measles virus | Measles virus-infected cells, CPE protection, absorbance | hit rate 1.5% among 140,000 | protection (pct of control), % at 4 µM; in the data active means protection mostly above about 24%, no sharp cut-off; inactive means mostly below about 26%
# Yeast life ext – extends the lifespan of yeast; S. cerevisiae growth with nicotinamide, OD615; deaD strain in restrictive glucose medium; inhibition of the nicotinamide effect, % at 10 µM; hit rate 0.68% among 130,000; AID 775;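 active means inhibition above a set limit, placed 3 SD over the median of all compounds, cut at about 26% in these data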;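 further: 0% = nicotinamide-treated wells and 100% = cells grown without nicotinamide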
#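 assay system = DeaD-strain S. cerevisiae | buffer or medium = restrictive glucose medium | reagent = 1.5 mM nicotinamide | compound = 10 µM single point, 0.25% DMSO | incubation = 48 h compound exposure at 30 °C, humidified | signal = OD615 measurement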
# Yeast growth inh – yeast BB579 growth reduction in restrictive medium. AID 804. hit rate 0.51% among 140,000. inhibition, % at 10 µM. S. cerevisiae BB579 growth, OD615, 48 h;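 active means inhibition above a set limit, 3 SD over the mean compound inhibition, cut at about 44% in these data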
#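 Detection: OD615 turbidity measurement; Material: Saccharomyces cerevisiae DeaD strain BB579, replicative lifespan model yeast; Timing: 48 h exposure, 30 °C; Doses: single 10 µM dose; Medium: CSMM-D restrictive synthetic medium containing dextrose (glucose); Controls: amphotericin B at 10 µg/mL as positive control.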
# The depositor's hits bear a star; / = no result given.
SMILES,RAM network inh,Measles CPE,Yeast life ext,Yeast growth inh
CCc1cccc2c(C(=O)COC(=O)c3ccc([N+](=O)[O-])s3)c[nH]c12,3,4,-9,98*
Cc1ccc(C)[n+](CC(=O)N2CCCCC2)c1,1,/,/,/
O=C(Nc1nc(COc2ccccc2)cs1)C12CC3CC(CC(C3)C1)C2,9.4*,35,8,-34
COc1cc(/C=C/C(=O)c2c(O)cc(C)oc2=O)cc(OC)c1O,0,21,56*,-17
Nc1[nH]c(N=NC(=O)c2ccccc2)c2ccccc12,0,19,-3,-20
O=C(O)CCS(=O)(=O)c1cc(Br)cc2c1N(C(=O)C1CC1)CC2,0,/,/,/
Cc1ccc(-n2c(SCC(=O)N3CC(=O)Nc4ccccc43)nc3ccccc3c2=O)cc1,2,33*,-5,-14
Cc1nc2c(Br)c3nc(C(F)(F)F)[nH]c3c(Br)c2[nH]1,0,29,-11,-22
O=C(CCc1nc2ccccc2s1)N1CCN(c2ccccc2)CC1,0,/,/,/
CC(C)N1C(=O)CCC1C(=O)NCCc1ccc(Cl)cc1 (configuration not stated),4,30*,3,-35
CC(C)(C)C(=O)COC(=O)c1ccc(O)cc1,-1,55*,-5,-13
O=C(O)c1cccc2cccnc12,3,3,-2,-34
c1ccc(CCN(Cc2ccccc2)Cc2nc(C3CC3)no2)cc1,1,/,/,/
COC(=O)c1[nH]c2ccc(F)cc2c1NS(=O)(=O)c1ccc(F)c(C)c1,10*,23,7,-66
COC(=O)Cc1ccc(NC(=S)N2CCN(c3cc(Cl)ccc3C)CC2)cc1,4,/,/,/
CCCCCn1c(=O)c(C(=O)OCC)c(O)c2ccccc21,9.0*,7,22,10
CC(C)Cc1nnc(NC(=O)c2cc(-c3ccccc3)nc3ccccc23)s1,4,44*,-30,-12
O=C1c2ccccc2-c2onc3ccc(Oc4ccccc4)c1c23,2,2,/,-19
C=CCN(c1cccc(C(F)(F)F)c1)S(=O)(=O)c1cccc(C(=O)OCC(=O)NC(N)=O)c1,9.1*,24,3,-50
COc1ccc(/C=C/C(=O)Nc2cccc(S(=O)(=O)N3CCCC3)c2)cc1OC,8.5*,/,/,/
CCCCNC(=S)NNC(=O)c1c(C)nc2ccccn12,0,/,/,/
CCSc1nnc(NC(=O)c2ccccn2)s1,-2,11,-10,97*
Cc1ccc(C)c(S(=O)(=O)N2CCNCC2)c1,2,/,/,/
COc1ccc(CN=C2NC(=O)CC(C(=O)Nc3ccc(Cl)cc3)S2)cc1 (configuration not stated),9.2*,7,-4,-3
Cc1ccc(NS(=O)(=O)c2ccc(OCC(=O)NCc3ccco3)cc2)cc1,1,53*,-15,-16
SMILES,RAM network inh,Measles CPE,Yeast life ext,Yeast growth inh
CC(C(=O)Nc1ccc2c(c1)OCCO2)N(C)Cc1c(F)cccc1Cl (configuration not stated),-1,/,/,/
CCOC(=O)c1c(-c2ccc(OC)cc2)csc1NC(=O)CSc1nnc(C)c(=O)[nH]1,5,/,/,/
O=C(c1cc(COc2ccc(F)cc2Cl)on1)N1CCc2ccccc2C1,10*,/,/,/
O=C(Cc1cccs1)Nc1nc2ccccc2s1,3,25,-8,-12
COc1ccc(-n2c(SCC(N)=O)nc3sc4c(c3c2=O)CCC4)cc1,1,/,/,/
O=C(N[C@@H](Cc1ccccc1)C(=O)OCc1ccccc1)c1nc[nH]c1C(=O)NCc1ccccc1,9.2*,/,/,/
CCOc1cc(C(c2c(C)[nH][nH]c2=O)c2c(C)[nH][nH]c2=O)ccc1OC(=O)c1cccc([N+](=O)[O-])c1,1,37*,-16,-35
CCNS(=O)(=O)c1ccc(CCC(=O)Nc2cc(Cl)ccc2Oc2ccccc2)cc1,11*,3,-14,-32
Oc1ccc2ccccc2c1C=Nc1ccccc1-c1nc2ccccc2[nH]1,-1,2,39*,-39
O=C(CN1CCN(Cc2cccc(Cl)c2)C1=O)NCc1cccs1,-1,/,/,/
Cc1ccc(N2CCN(S(=O)(=O)N3CCCCC3)CC2)cc1Cl,0,9,0,-17
O=C(NCC1CCCO1)C(c1ccc(F)cc1)N(CC1CCCO1)C(=O)c1ccc(-c2ccccc2)[nH]1 (configuration not stated),3,/,/,/
CCOc1ccccc1N1CCN(C(=O)c2csc(C)c2CC)CC1,0,/,/,/
COc1cccc(C(=O)Oc2cc(N)n(S(=O)(=O)c3ccc(C)cc3)n2)c1OC,9.1*,20,68*,-37
c1ccc(-c2ccc(-c3ccccn3)nn2)nc1,-1,10,-10,68*
O=C(N/N=C1\CCCc2c1[nH]c1ccc([N+](=O)[O-])cc21)c1ccncc1,8.4*,8,5,-17
COC(=O)c1ccc(N2C(=O)CC(N3CCOCC3)C2=O)cc1 (configuration not stated),2,40*,-4,-50
COc1ccc(NC(=O)CSc2nnnn2Cc2ccccc2)cc1,3,/,/,/
Cc1cc(OCC(=O)Nc2ccc(CN3CCCCC3)cc2)ccc1Cl,0,/,/,/
O=S(=O)(/C=C/c1ccccc1)NC1CCCCCCC1,2,5,27*,-46
Cc1cc(C)c(C#N)c(SCC(=O)Nc2ccc3c(c2)OCO3)n1,2,24,-12,-18
c1ccc(CSc2ncn[nH]2)nc1,2,/,/,/
COC(=O)C1=C(C(=O)OC)SC(=C2C(=S)C(C)(C)N(C(=O)C(C)C)c3ccccc32)S1,7,2,35*,-24
CCOCCCNc1nc(C)nc2c1nnn2Cc1c(F)cccc1Cl,1,/,/,/
CCOC(=O)c1cnc(SC)nc1Nc1cccc2ccccc12,7,13,/,-2
SMILES,RAM network inh,Measles CPE,Yeast life ext,Yeast growth inh
Cc1cccc2sc(NC(=O)Cn3cccc3)nc12,2,77*,-11,2
CCNC(=S)N1CCC(NC(=O)C2CCCCC2)CC1,1,2,-11,-2
Cc1sc2nc(C3CC3)nc(SCC(=O)NCc3ccco3)c2c1C,6,5,-7,-74
CCOCCCNC(=O)C(NC(=O)Cc1c[nH]c2ccccc12)c1ccccc1 (configuration not stated),0,/,/,/
CCCOP(=O)(OCCC)C(Nc1ccc(C(C)C)cc1)c1ccc([N+](=O)[O-])cc1 (configuration not stated),9.4*,1,-3,-36
CCOC(=O)c1c(-c2ccccc2)csc1NC(=O)CCN1CCOCC1,0,34,-8,22
CN(Cc1cnn(-c2ccc(F)cc2)c1)Cc1nc(Cc2ccccc2)no1,-1,/,/,/
CCOC(=O)C1CCCN(C(=O)c2ccc3c(=O)n(CCOC)c(=S)[nH]c3c2)C1 (configuration not stated),2,28*,/,-29

# Screening results (PubChem)
